According to ChEMBL document CHEMBL3997810, “A Novel Potent Anticancer Compound Optimized from a Natural Oridonin Scaffold Induces Apoptosis and Cell Cycle Arrest through the Mitochondrial Pathway” (J Med Chem, 2017):
The source made the active and inactive calls. No cut-off for these calls is given here.

Key:
Bel-7402 [1] = test: Antiproliferative activity against human Bel7402 cells after 72 hrs by MTT assay; format: functional, cell-based; details: Bel-7402, 72 h
Procedure, shortened: (§1)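 MGC-803 and MCF-7 cells grown in DMEM (MCF-7 with 1× NEAA); Bel-7402 and K562 grown in RPMI 1640; all media with 10% FBS. Cells seeded at 3500/well, pre-incubated 24 h, then exposed to compounds in fresh medium (DMSO ≤0.25%) for 72 h at 37 °C. MTT read-out at 570 nm. Quadruplicate wells, repeated three times; means ± SD (n = 3).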

MCF7 [2] = test: Antiproliferative activity against human MCF7 cells after 72 hrs by MTT assay; format: functional, cell-based; details: MCF7, 72 h; procedure, shortened: as §1
K562 = test: Antiproliferative activity against human K562 cells after 72 hrs by MTT assay; format: functional, cell-based; details: K562, 72 h; procedure, shortened: as §1
MCF7 [3] = test: Cell cycle arrest in human MCF7 cells assessed as accumulation at G1 phase at 0.125 uM after 48 hrs by propidium iodide staining based flow cytometry (reference value: 49.77%); format: functional
Procedure, shortened: (§2)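 MCF-7 cells, 5 × 10^4 per well, seeded overnight, then exposed to 0.125–1 μM compound, or DMSO, for 48 h. Ethanol-fixed (70%, −20 °C, 12 h) and stained with PI/RNase at 37 °C for 30 min. Phase distribution determined by flow cytometry.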

MCF7 [4] = test: Cell cycle arrest in human MCF7 cells assessed as accumulation at G2/M phase at 0.125 uM after 48 hrs by propidium iodide staining based flow cytometry (reference value: 13.05%); format: functional; procedure, shortened: as §2
MCF7 [5] = test: Cell cycle arrest in human MCF7 cells assessed as accumulation at G2/M phase at 1 uM after 48 hrs by propidium iodide staining based flow cytometry (reference value: 13.05%); format: functional; procedure, shortened: as §2
Bel-7402 [6] = test: Cell cycle arrest in human Bel7402 cells assessed as accumulation at S phase at 2 uM after 48 hrs by propidium iodide staining based flow cytometry (reference value: 8.78%); format: functional
Bel-7402 [7] = test: Cell cycle arrest in human Bel7402 cells assessed as accumulation at G1 phase at 4 uM after 48 hrs by propidium iodide staining based flow cytometry (reference value: 34.61%); format: functional
MCF7 [8] = test: Cytotoxicity against human MCF7 cells at 10 to 50 uM after 24 hrs by LDH assay; format: functional, cell-based
Procedure, shortened: (§3)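 Membrane integrity assay on MCF-7 and Bel-7402 cells seeded at ~5 × 10^3 per well for 24 h, then given compounds at 10, 20 or 50 μM. Culture medium collected and assayed with CytoTox-ONE LDH reagent for 10 min, followed by stop solution. Fluorescence read at Ex 560/Em 590 nm. Expressed as percentage of unstimulated cells.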

Bel-7402 [9] = test: Cytotoxicity against human Bel7402 cells at 10 to 50 uM after 24 hrs by LDH assay; format: functional, cell-based; procedure, shortened: as §3
MCF7 [10] = test: Induction of apoptosis in human MCF7 cells after 24 hrs by Annexin-V FITC/propidium iodide staining based flow cytometry; format: functional, cell-based
MCF7 [11] = test: Induction of apoptosis in human MCF7 cells assessed as necrotic cells at 0.125 uM after 24 hrs by Annexin-V FITC/propidium iodide staining based flow cytometry (reference value: 0.102%); format: functional
MCF7 [12] = test: Induction of apoptosis in human MCF7 cells assessed as late apoptotic cells at 0.25 uM after 24 hrs by Annexin-V FITC/propidium iodide staining based flow cytometry (reference value: 0.255%); format: functional
MCF7 [13] = test: Induction of apoptosis in human MCF7 cells assessed as necrotic cells at 0.25 uM after 24 hrs by Annexin-V FITC/propidium iodide staining based flow cytometry (reference value: 0.102%); format: functional
MCF7 [14] = test: Induction of apoptosis in human MCF7 cells assessed as necrotic cells at 1 uM after 24 hrs by Annexin-V FITC/propidium iodide staining based flow cytometry (reference value: 0.102%); format: functional
MCF7 [15] = test: Induction of apoptosis in human MCF7 cells assessed as decrease in Bcl2 protein expression at 0.5 to 1 uM after 48 hrs by Western blot method; format: functional, cell-based
Procedure, shortened: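 MCF-7 cells exposed to 0–1 μM compound for 48 h, then lysed on ice. Lysate (20 μg protein) run on 8–12% SDS-PAGE and transferred to PVDF. Probed overnight at 4 °C with primary antibodies, then fluorescent secondaries. Band densities normalized to β-actin. Mean ± SD of three independent experiments.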

MCF7 [16] = test: Induction of apoptosis in human MCF7 cells assessed as increase in caspase-9 protein expression up to 1 uM after 48 hrs by Western blot method; format: functional, cell-based
Procedure, shortened: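 MCF-7 cells were treated at 0, 0.125, 0.25, 0.5 or 1 μM for 48 h, washed in ice-cold PBS and lysed on ice for 20 min. Lysates were spun at 13,000 g, 4 °C. 20 μg protein was run on SDS-PAGE and blotted to PVDF, probed overnight at 4 °C with primary antibodies, then with fluorescent secondary antibodies. Band density was expressed relative to β-actin; three independent experiments.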

MCF7 [17] = test: Antitumor activity against human MCF7 cells xenografted in Balb/c nude mouse assessed as tumor growth inhibition at 20 mg/kg/day, iv for 4 weeks relative to control; format: functional; details: 672 h, read-out: TGI
Procedure, shortened: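 Six-week-old male BALB/c nude mice received 1 × 10^6 MCF-7 cells subcutaneously in the right flank. After 7 d of tumor growth, mice were randomized into groups of six. Dosing was 20 mg/kg iv once daily for 28 days in 10% DMF/2% poloxamer/88% saline. Tumor volume (L × W²/2) and body weight were recorded every 2 days. Inhibition = (1 − mean treated/control tumor weight) × 100%.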

Mus musculus [18] = test: Nephrotoxicity in Balb/c nude mouse xenografted with human MCF7 cells assessed as morphological changes in kidney at 20 mg/kg/day, iv for 4 weeks by hematoxylin and eosin staining based microscopic method; format: toxicity, organism-based; details: in vivo, 672 h
Procedure, shortened: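 Male BALB/c nude mice aged six weeks received 1 × 10^6 MCF-7 cells subcutaneously in the right flank. After 7 d they were randomized and dosed 20 mg/kg iv once daily in 10% DMF/2% poloxamer/88% saline; saline control. Heart, liver, spleen, lung and kidney were fixed in 4% paraformaldehyde, paraffin-embedded, sectioned at 5 μm, H&E stained and examined microscopically.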

H22 = test: Antitumor activity against […] cells xenografted in ICR mouse assessed as tumor growth inhibition at 20 mg/kg/day, iv for 3 weeks; format: functional, organism-based
Procedure, shortened: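 Male ICR mice (5 weeks old) inoculated subcutaneously in the right flank with 1 × 10^6 H22 cells. After 7 d, randomized into groups of eight or six. Dosed iv 20 mg/kg daily in 10% DMF/2% poloxamer/88% saline. Cyclophosphamide 20 mg/kg iv as positive control; saline as negative control. Body weight and tumour volume (L × W²/2) every 2 days; inhibition calculated from final tumour weights.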

Mus musculus [19] = test: Toxicity in ICR mouse xenografted with […] cells assessed as changes in body weight at 20 mg/kg/day, iv for 3 weeks measured once in 2 days during compound dosing; format: organism-based; details: in vivo
Procedure, shortened: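 Mice received 1 × 10^6 tumor cells subcutaneously in the right flank: MCF-7 in male BALB/c nude mice aged six weeks, H22 in male ICR mice aged five weeks. After 7 d they were randomized (six or eight per group). Dosing was 20 mg/kg iv daily in 10% DMF/2% poloxamer/88% saline for 21 or 28 days; saline control. Body weight was recorded every 2 days.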

For `C=C1C(=O)[C@]23[C@H](OC(=O)/C=C/c4ccccc4)[C@H]1CC[C@H]2[C@]12C=CCC(C)(C)[C@H]1[C@H](O)[C@]3(O)OC2`, the IC50 (Bel-7402 [1]) was 1.03 µM, the IC50 (MCF7 [2]) was 0.08 µM and the IC50 (K562) was 0.29 µM. The Activity (MCF7 [3]) was 49.27%, the Activity (MCF7 [4]) was 16.83% and the Activity (MCF7 [5]) was 34.23%. The Activity (Bel-7402 [6]) was 10.78%, the Activity (Bel-7402 [7]) was 27.44% and the Activity (MCF7 [8]) was “inactive”. The Activity (Bel-7402 [9]) was “inactive”, the Activity (MCF7 [10]) was “Dose-dependent effect” and the Activity (MCF7 [11]) was 1.14%. It also gave an Activity (MCF7 [12]) of 19.6%, an Activity (MCF7 [13]) of 2.39% and an Activity (MCF7 [14]) of 1.14%. The Activity (MCF7 [15]) was “Active”, the Activity (MCF7 [16]) was “Active” and the inhibition in vivo at 20 mg/kg/day (MCF7 [17]) was 69.8%. For the same compound, the Activity (Mus musculus [18]) was “Non-Toxic”, the TGI (H22) was “Active” and the Activity (Mus musculus [19]) was “Non-Toxic”.
